Laboratory results taken from ChEMBL document CHEMBL5715950, “Characterization of molecular and cellular functions of the cyclin-dependent kinase CDK9 using a novel specific inhibitor” (Br J Pharmacol, 2014).
pIC50, pKd: −log10 of the molar value. Activity calls are given as the source filed them. No cut-off for these calls is given here.

Experiments:
[1] = target: T1, Glycogen synthase kinase-3 alpha (Homo sapiens, UniProt P49840); assay: Inhibition of GSK3A (unknown origin) incubated for 120 mins in presence of 33P-ATP by radiometric kinase assay
Target sequence in this assay (P49840 whole entry): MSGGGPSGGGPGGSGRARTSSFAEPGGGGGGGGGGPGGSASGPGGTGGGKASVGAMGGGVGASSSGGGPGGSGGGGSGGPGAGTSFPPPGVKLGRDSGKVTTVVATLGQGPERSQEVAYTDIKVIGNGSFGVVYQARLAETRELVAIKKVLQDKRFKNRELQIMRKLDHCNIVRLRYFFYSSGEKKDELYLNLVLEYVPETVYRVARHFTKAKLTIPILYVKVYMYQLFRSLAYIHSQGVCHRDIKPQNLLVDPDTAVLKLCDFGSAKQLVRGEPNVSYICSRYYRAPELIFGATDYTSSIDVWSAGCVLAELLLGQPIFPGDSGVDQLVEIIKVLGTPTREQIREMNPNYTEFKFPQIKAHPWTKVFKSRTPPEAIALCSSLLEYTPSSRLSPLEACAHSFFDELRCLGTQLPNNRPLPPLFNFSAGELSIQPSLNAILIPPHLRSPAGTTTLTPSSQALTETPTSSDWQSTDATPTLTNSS

[2] = target: Cyclin-dependent kinase 9 (Homo sapiens) (UniProt P50750); assay: Inhibition of CDK9 in human HeLa cells assessed as downregulation of Serine 5 phosphorylation at 10 uM incubated for 60 mins by Western blotting analysis; assay type: cell-based
Sequence of Cyclin-dependent kinase 9 (Homo sapiens) (P50750 whole entry, the tested form may be a part): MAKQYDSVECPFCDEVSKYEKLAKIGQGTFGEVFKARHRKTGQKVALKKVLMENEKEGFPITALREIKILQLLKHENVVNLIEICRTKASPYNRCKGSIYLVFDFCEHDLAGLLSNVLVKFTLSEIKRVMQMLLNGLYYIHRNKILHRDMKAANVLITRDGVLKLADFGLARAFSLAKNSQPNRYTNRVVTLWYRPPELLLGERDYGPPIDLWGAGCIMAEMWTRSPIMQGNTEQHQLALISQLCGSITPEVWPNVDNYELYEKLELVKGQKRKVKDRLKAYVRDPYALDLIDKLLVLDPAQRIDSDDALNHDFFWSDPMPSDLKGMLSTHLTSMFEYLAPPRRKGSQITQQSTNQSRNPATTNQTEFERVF

[3] = target: T1, Glycogen synthase kinase-3 alpha; assay: Inhibition of GSK3A (unknown origin) assessed as residual activity at 10 uM incubated for 120 mins in presence of 33P-ATP by radiometric kinase assay relative to control
Target sequence in this assay (P49840 2-483 limits assumed): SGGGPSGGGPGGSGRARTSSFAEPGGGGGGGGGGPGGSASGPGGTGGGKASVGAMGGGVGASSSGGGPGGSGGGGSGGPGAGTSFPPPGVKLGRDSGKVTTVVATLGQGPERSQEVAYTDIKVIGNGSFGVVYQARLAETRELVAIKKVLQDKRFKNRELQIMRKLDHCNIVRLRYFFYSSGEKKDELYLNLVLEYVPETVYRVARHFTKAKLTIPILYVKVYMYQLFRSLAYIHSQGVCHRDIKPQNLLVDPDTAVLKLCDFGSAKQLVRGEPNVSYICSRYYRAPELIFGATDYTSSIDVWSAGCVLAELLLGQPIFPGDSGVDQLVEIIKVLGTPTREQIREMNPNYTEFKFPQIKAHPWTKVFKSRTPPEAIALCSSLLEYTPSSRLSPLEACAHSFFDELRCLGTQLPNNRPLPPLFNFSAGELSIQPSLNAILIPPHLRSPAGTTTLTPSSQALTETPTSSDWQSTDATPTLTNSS

[4] = target: Cyclin-dependent kinase 4/cyclin D1 (Homo sapiens, UniProt P11802); assay: Inhibition of CDK4/Cyclin D1 (unknown origin) using ULight MBP peptide as substrate in presence of ATP incubated for 1 hr by FRET based LANCE Ultra KinaSelect screen assay; assay type: protein-complex assay
Sequence of Cyclin-dependent kinase 4/cyclin D1 (P11802 whole entry): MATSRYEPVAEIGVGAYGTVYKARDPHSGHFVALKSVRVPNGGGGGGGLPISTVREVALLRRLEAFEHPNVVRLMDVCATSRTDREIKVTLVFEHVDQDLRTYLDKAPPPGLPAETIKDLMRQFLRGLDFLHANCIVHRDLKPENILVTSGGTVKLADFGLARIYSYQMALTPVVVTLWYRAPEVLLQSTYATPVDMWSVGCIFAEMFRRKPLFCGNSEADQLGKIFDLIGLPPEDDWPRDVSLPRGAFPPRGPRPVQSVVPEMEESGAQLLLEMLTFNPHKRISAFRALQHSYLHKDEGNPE
Sequence of Cyclin-dependent kinase 4/cyclin D1 (P24385 whole entry, further chain): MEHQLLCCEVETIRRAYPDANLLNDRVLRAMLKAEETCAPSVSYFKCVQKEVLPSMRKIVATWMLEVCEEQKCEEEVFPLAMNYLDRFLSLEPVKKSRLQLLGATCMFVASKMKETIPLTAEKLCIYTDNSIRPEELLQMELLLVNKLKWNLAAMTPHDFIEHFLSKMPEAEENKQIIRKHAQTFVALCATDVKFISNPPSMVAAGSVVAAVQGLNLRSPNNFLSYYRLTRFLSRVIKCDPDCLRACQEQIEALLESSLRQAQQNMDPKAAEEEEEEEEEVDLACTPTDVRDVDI

[5] = test system: p53HCT116; assay: Induction of apoptosis in human p53HCT116 cells at 10 uM incubated for 24 hrs by Annexin V-FITC/PI staining based flow cytometric analysis; assay type: functional, cell-based
Method in brief: (§1)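 Cells grown at 37°C, 5% CO2 (A549, HeLa, MCF7 in DMEM high glucose; HCT116 in McCoy's 5A; THP1 and primary AML M4 apheresis blasts in RPMI1640), exposed to inhibitor or DMSO for 24 h. Apoptotic fraction by flow cytometry after annexin V-fluorescein/propidium iodide double staining. Means ± SD of three biological replicates; AML blasts from one patient, three technical replicates. Student's t-test versus DMSO/untreated.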

[6] = target: CDK7/Cyclin H/MNAT1 (Homo sapiens, UniProt P50613); assay: Inhibition of CDK7/Cyclin H/MAT1 (unknown origin) using ULight MBP peptide as substrate in presence of ATP incubated for 1 hr by FRET based LANCE Ultra KinaSelect screen assay; assay type: protein-complex assay
Sequence of CDK7/Cyclin H/MNAT1 (P51946 whole entry): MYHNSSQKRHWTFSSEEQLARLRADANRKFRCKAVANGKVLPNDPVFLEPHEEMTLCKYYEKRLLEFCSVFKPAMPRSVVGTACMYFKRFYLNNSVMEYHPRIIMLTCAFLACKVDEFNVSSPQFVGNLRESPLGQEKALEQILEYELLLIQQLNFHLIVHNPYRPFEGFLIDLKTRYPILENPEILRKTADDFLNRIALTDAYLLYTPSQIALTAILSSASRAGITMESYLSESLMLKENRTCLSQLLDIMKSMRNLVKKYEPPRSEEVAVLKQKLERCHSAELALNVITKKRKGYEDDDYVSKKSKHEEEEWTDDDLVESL
Sequence of CDK7/Cyclin H/MNAT1 (P50613 whole entry): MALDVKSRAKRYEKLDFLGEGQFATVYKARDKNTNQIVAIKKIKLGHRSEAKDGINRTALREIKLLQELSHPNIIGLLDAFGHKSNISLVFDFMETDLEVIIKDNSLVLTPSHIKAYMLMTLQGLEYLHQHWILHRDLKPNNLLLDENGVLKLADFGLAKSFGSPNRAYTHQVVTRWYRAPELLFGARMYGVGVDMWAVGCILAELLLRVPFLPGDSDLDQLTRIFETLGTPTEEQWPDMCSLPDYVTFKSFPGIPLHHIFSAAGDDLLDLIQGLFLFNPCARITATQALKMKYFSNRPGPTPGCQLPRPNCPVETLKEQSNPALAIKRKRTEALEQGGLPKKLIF
Sequence of CDK7/Cyclin H/MNAT1 (P51948 whole entry, further chain): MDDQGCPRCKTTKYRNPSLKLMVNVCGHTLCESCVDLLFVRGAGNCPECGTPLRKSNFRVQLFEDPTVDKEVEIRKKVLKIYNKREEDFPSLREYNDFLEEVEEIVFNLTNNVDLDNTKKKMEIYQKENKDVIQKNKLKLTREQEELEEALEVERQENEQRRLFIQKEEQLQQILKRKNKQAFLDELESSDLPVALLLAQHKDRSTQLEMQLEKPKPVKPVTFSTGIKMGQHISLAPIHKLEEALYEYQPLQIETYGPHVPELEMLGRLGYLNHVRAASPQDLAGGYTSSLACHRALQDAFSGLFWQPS

[7] = target: Cyclin-dependent kinase 9 (Homo sapiens) (UniProt P50750); assay: Inhibition of CDK9 in human A549 cells assessed as downregulation of CCND1 mRNA expression at 2 to 6 uM incubated for 90 mins by RT-qPCR analysis relative to control; assay type: cell-based; conditions: dose 2-6 µM
[8] = Selectivity ratio of IC50 for inhibition of CDK9/Cyclin T1 (unknown origin) to IC50 for inhibition of CDK6/Cyclin D3 (unknown origin)
[9] = test system: HeLa; assay: Inhibition of RNA synthesis in human HeLa cells stably transfected with luciferase reporter gene incubated for 30 mins followed by doxycycline addition and measured after 60 mins by RT-qPCR analysis; assay type: functional, cell-based; conditions: time 90.0 min
Method in brief: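 Stably transfected HeLa cells carrying a tetracycline-inducible luciferase reporter: inhibitor or DMSO for 30 min, then 1 μg/mL doxycycline for 60 min. De novo reporter transcripts measured by RT-qPCR.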

[10] = test system: A549; assay: Induction of apoptosis in human A549 cells at 10 uM incubated for 24 hrs by Annexin V-FITC/PI staining based flow cytometric analysis; assay type: functional, cell-based; method in brief: as §1
[11] = target: Cyclin-dependent kinase 9 (Homo sapiens) (UniProt P50750); assay: Inhibition of CDK9 in human A549 cells assessed as downregulation of PLK2 mRNA expression at 1 to 10 uM incubated for 90 mins by RT-qPCR analysis relative to control; assay type: cell-based; conditions: dose 1-10 µM
[12] = target: Cyclin-dependent kinase 9 (Homo sapiens) (UniProt P50750); assay: Inhibition of CDK9 in human MCF7 cells assessed as upregulation of p53 phosphorylation at Ser392 at 10 uM incubated for 4 hrs by Western blotting analysis; assay type: cell-based
[13] = Displacement of kinase tracer 236 from CDK2/Cyclin A (unknown origin) assessed as dissociation constant incubated for 1 hr by LanthScreen Eu kinase binding assay; design: species or system Homo sapiens
[14] = target: Cyclin-dependent kinase 9 (Homo sapiens) (UniProt P50750); assay: Inhibition of CDK9 in human THP-1 cells assessed as downregulation of MED1 mRNA expression by RT-qPCR analysis; assay type: cell-based
[15] = test system: THP-1; assay: Induction of apoptosis in human THP-1 cells at > 2 uM incubated for 24 hrs by Annexin V-FITC/PI staining based flow cytometric analysis; assay type: functional, cell-based; method in brief: as §1
[16] = test system: A549; assay: Induction of apoptosis in human A549 cells at 15 uM incubated for 24 hrs by Annexin V-FITC/PI staining based flow cytometric analysis; assay type: functional, cell-based; method in brief: as §1
[17] = test system: Leukemia cell; assay: Induction of apoptosis in human Acute myeloid leukemic cell at > 2 uM incubated for 24 hrs by Annexin V-FITC/PI staining based flow cytometric analysis; assay type: functional; method in brief: as §1
[18] = target: Cyclin-dependent kinase 9 (Homo sapiens) (UniProt P50750); assay: Inhibition of CDK9 in human THP-1 cells assessed as downregulation of RPS15 mRNA expression by RT-qPCR analysis; assay type: cell-based
[19] = target: Cyclin-dependent kinase 9 (Homo sapiens) (UniProt P50750); assay: Inhibition of CDK9 in human HeLa cells assessed as upregulation of serine 2 phosphorylation at 10 uM incubated for 1 hr by chromatin immunoprecipitation assay; assay type: cell-based
[20] = target: Cyclin-dependent kinase 9 (Homo sapiens) (UniProt P50750); assay: Inhibition of CDK9 in human A549 cells assessed as downregulation of GAPDH mRNA expression at 2 to 6 uM incubated for 90 mins by RT-qPCR analysis relative to control; assay type: cell-based; conditions: dose 2-6 µM
[21] = Transcription level in human HeLa cells nuclear extract fused with Gal4-VP16 at 10 uM in presence of ATP by phosphorimaging analysis relative to control
[22] = target: CDK6/cyclin D3 (Homo sapiens, UniProt Q00534); assay: Inhibition of CDK6/Cyclin D3 (unknown origin) using ULight MBP peptide as substrate in presence of ATP incubated for 1 hr by FRET based LANCE Ultra KinaSelect screen assay; assay type: protein-complex assay
Sequence of CDK6/cyclin D3 (P30281 whole entry): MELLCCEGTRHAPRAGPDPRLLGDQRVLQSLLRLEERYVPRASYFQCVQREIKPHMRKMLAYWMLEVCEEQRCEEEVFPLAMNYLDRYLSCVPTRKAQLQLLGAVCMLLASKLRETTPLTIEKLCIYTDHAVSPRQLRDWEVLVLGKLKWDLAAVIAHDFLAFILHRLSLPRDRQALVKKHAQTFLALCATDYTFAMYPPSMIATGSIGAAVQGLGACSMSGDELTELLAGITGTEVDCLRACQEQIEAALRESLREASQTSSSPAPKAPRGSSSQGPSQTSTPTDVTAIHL
Sequence of CDK6/cyclin D3 (Q00534 whole entry): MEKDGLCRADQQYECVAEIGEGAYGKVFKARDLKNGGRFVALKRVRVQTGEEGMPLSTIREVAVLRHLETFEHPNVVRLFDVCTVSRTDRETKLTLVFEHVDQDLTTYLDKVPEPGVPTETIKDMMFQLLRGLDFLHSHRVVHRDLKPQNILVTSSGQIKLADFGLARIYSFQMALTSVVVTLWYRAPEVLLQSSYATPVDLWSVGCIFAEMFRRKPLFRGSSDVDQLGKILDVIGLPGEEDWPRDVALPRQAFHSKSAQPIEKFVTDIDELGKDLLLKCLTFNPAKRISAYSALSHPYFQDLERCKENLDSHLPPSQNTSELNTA
Method in brief: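 Time-resolved FRET kinase assay with purified CDK-cyclin pairs. ULight MBP peptide substrate was 50 nM final. Buffer was 50 mM HEPES-KOH pH 7.5, 10 mM MgCl2, 1 mM EGTA and 2 mM DTT, with ATP at each kinase's KM (CDK2-cyclin A 3 μM). Reactions ran 1 h at room temperature, then 2 nM Eu-labelled anti-phospho antibody was added for detection. IC50 given as mean ± SD.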

[23] = target: Cyclin-dependent kinase 9 (Mus musculus) (UniProt Q99J95); assay: Inhibition of CDK9 in mouse Embryonic stem cell assessed as downregulation of Serine 2 phosphorylation by measuring fold decrease at 10 uM incubated for 90 mins by Western blotting analysis; assay type: cell-based
Sequence of Cyclin-dependent kinase 9 (Mus musculus) (Q99J95 whole entry): as the sequence (P50750 whole entry, the tested form may be a part) above, with S17T, R37K, K40Q, N258K, Y262F counted along it
Method in brief: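 Mouse embryonic stem cells treated with 10 μM inhibitor or DMSO for 90 or 180 min; whole-cell Western blot for RNAPII CTD Ser2-P. Band signals quantified densitometrically and normalised to total RNAPII.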

[24] = test system: HeLa; assay: Induction of apoptosis in human HeLa cells at > 2 uM incubated for 24 hrs by Annexin V-FITC/PI staining based flow cytometric analysis; assay type: functional, cell-based; method in brief: as §1
[25] = Transcription level in human HEK293T cells nuclear extract fused with Gal4-VP16 at 10 uM in presence of ATP by phosphorimaging analysis relative to control; conditions: HEK-293T
[26] = target: Tyrosine-protein kinase ABL2 (Homo sapiens, UniProt P42684); assay: Inhibition of ABL2 (unknown origin) assessed as residual activity at 10 uM incubated for 120 mins in presence of 33P-ATP by radiometric kinase assay relative to control
Sequence of Tyrosine-protein kinase ABL2 (P42684 whole entry): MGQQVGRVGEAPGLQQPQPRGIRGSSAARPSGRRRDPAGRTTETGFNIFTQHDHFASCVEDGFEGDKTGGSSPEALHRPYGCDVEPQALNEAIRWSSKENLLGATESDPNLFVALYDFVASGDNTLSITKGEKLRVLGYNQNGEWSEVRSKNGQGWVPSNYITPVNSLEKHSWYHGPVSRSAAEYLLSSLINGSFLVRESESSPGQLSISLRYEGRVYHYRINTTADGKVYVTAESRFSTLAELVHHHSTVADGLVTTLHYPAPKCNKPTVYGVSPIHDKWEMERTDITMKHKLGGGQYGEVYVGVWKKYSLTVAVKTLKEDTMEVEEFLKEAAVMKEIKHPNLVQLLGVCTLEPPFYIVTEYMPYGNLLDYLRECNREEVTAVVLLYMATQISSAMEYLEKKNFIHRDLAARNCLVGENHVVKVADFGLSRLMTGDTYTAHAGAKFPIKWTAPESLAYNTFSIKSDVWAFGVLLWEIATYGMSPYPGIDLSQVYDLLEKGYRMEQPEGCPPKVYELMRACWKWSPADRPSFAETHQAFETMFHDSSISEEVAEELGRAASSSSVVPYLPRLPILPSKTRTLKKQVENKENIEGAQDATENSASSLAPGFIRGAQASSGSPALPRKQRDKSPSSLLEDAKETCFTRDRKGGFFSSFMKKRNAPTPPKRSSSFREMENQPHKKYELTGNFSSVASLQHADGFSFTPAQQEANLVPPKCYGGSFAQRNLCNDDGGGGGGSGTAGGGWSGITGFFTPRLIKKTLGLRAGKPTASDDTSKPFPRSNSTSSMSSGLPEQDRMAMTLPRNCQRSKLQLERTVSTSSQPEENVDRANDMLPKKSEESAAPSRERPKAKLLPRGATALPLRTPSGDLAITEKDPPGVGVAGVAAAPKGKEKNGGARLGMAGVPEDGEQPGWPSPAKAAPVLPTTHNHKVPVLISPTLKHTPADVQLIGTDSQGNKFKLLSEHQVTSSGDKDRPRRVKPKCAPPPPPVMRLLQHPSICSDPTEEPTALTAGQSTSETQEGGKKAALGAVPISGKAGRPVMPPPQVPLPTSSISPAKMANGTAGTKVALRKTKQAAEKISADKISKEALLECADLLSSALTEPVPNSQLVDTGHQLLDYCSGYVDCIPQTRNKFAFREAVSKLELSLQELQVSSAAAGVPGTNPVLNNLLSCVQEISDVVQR

[27] = target: Cyclin-dependent kinase 9 (Homo sapiens) (UniProt P50750); assay: Inhibition of CDK9 in human HeLa cells assessed as downregulation of Serine 2 phosphorylation by measuring fold decrease at 10 uM incubated for 60 mins by Western blotting analysis; assay type: cell-based

COc1ccccc1-c1cc(Nc2cccc(NS(C)(=O)=O)c2)ncn1
pIC50 [1]: 5.84 | inhibition [2]: inactive | Activity [3]: 9.5% | pIC50 [4]: 5.03 | Activity [5]: Active | pIC50 [6]: < 5.00 | inhibition [7]: 50% | Ratio IC50 [8]: > 227 | inhibition [9]: Dose-Dependent Effect | Activity [10]: Active | inhibition [11]: 50% | inhibition [12]: Active | pKd [13]: 5.99 | inhibition [14]: Active | Activity [15]: Active | Activity [16]: Active | Activity [17]: Active | inhibition [18]: Active | inhibition [19]: Active | inhibition [20]: 50% | level, % of control at 10 µM [21]: 20% | pIC50 [22]: < 5.00 | fold change (FC) [23]: 1.6 | Activity [24]: Active | level, % of control at 10 µM [25]: 20% | Activity [26]: 27% | fold change (FC) [27]: 1.6
